Assay results taken from ChEMBL document CHEMBL3526126, “Amide hydrolysis of a novel chemical series of microsomal prostaglandin E synthase-1 inhibitors induces kidney toxicity in the rat” (Drug Metab Dispos, 2013).
In brackets after ≈: the same amount, converted by molar mass.

Key:
Rattus norvegicus [1] = assay: Drug level in Wistar Hannover rat treated with [14C]-AZ'7847 at 500 umol/kg, po qd administered for 7 days measured on day 7 by radio monitoring method; type: ADME, organism-based; conditions: in vivo, 168 h
[2] = Solubility in rat urine at pH 7 after 5 hrs; type: physicochemical
Summary of the method: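 Samples in rat urine at pH 7.0 were incubated at 37°C for 5 hours. They were analysed by HPLC on a C18 column with photodiode array and single mass detection.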

[3] = Cmax in Sprague-Dawley rat at 500 umol/kg, po qd administered for 7 days measured on day 7; type: ADME, organism-based; set-up: dose 500 umol/kg, route oral; conditions: in vivo
Summary of the method: (§1)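 Toxicity study 2: 2 female satellite rats per dose group. Dosing was once daily by oral gavage (10 ml/kg) for 7 days. Tail-vein EDTA blood was taken at 2, 4, 6, 7 and 24 h on day 1 and on day 7, then chilled and centrifuged to plasma. Parent and M1 were quantified by LC-MS/MS, with M1 measured in negative electrospray mode.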

[4] = AUC (0 to 24 hrs) in Sprague-Dawley rat at 500 umol/kg, po qd administered for 7 days measured on day 7; type: ADME, organism-based; set-up: dose 500 umol/kg, time < 24 hr, route oral; conditions: plasma; summary of the method: as §1
[5] = Cmax in Sprague-Dawley rat at 2000 umol/kg, po qd administered for 7 days measured on day 7; type: ADME, organism-based; set-up: dose 2000 umol/kg, route oral; conditions: in vivo; summary of the method: as §1
[6] = AUC (0 to 24 hrs) in Sprague-Dawley rat at 2000 umol/kg, po qd administered for 7 days measured on day 7; type: ADME, organism-based; set-up: time < 24 hr, dose 2000 umol/kg, route oral; conditions: plasma; summary of the method: as §1
Rattus norvegicus [7] = assay: Toxicity in Wistar Hannover rat kidney assessed as increase in plasma urea level at 500 to 2000 umol/kg, po qd administered for 7 days measured on day 7; type: organism-based; conditions: in vivo, 168 h
Summary of the method: (§2)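 Wistar Hannover rats, about 8 weeks old, were acclimatized about 2 weeks and randomized by body weight. Dosing was by oral gavage (10 ml/kg) once daily for 7 days, with vehicle controls. At the end of dosing, plasma (lithium heparin) was taken from the orbital plexus under isoflurane/oxygen anaesthesia, and urea and creatinine were measured.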

Rattus norvegicus [8] = assay: Toxicity in Wistar Hannover rat kidney assessed as increase in plasma creatinine level at 500 to 2000 umol/kg, po qd administered for 7 days measured on day 7; type: organism-based; conditions: in vivo, 168 h; summary of the method: as §2
Rattus norvegicus [9] = assay: Toxicity in Wistar Hannover rat kidney assessed as crystals in urine at 500 to 2000 umol/kg, po qd administered for 7 days measured on day 7; type: organism-based; conditions: in vivo, 168 h
Rattus norvegicus [10] = assay: Toxicity in Wistar Hannover rat kidney assessed as histopathogical changes at 500 to 2000 umol/kg, po qd administered for 7 days measured on day 8 by hematoxylin/eosin staining-based light microscopic analysis; type: organism-based; conditions: in vivo, 168 h
Summary of the method: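 Wistar Hannover rats, about 8 weeks old, were gavaged once daily (10 ml/kg) for 7 days. One day after the last dose they were killed by carotid exsanguination under isoflurane/oxygen. Kidneys were fixed in buffered formalin, embedded in paraffin, sectioned, stained with hematoxylin and eosin, and examined by light microscopy.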

[11] = Cmax in Wistar Hannover rat at 500 umol/kg, po qd measured on day 1; conditions: in vivo
[12] = Cmax in Wistar Hannover rat at 2000 umol/kg, po qd measured on day 1; conditions: in vivo
[13] = AUC (0 to 24 hrs) in Wistar Hannover rat at 500 umol/kg, po qd measured on day 1; conditions: plasma
[14] = AUC (0 to 24 hrs) in Wistar Hannover rat at 2000 umol/kg, po qd measured on day 1; conditions: plasma
Hepatocyte [15] = assay: Drug level in Sprague-Dawley rat hepatocytes treated with AZ'7847 at 1 to 10 uM by LC-MS analysis; type: ADME, cell-based
Summary of the method: (§3)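 Metabolic profiling in rat hepatocytes at 1 × 10^6 cells/ml in William's medium, shaken gently at 37°C under 5% CO2. Substrate was tested at two concentrations (1 and 10). For radio detection, a 14C-labelled substrate was separated on an Atlantis T3 column (1 ml/min) with a 1:20 split to the MS and a flow scintillation monitor.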

Hepatocyte [16] = assay: Drug level in Sprague-Dawley rat hepatocytes treated with AZ'7847 at 1 to 10 uM by radio monitoring method; type: ADME, cell-based; summary of the method: as §3
[17] = Drug metabolism in cryopreserved human hepatocytes assessed as amide hydrolysis at 1 to 10 uM by LC-MS analysis; type: ADME, cell-based, Hepatocyte
Summary of the method: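 Hepatocytes at 1 × 10^6 cells/ml in William's medium incubated at 37°C with gentle shaking under 5% CO2. Substrate was at […]. Metabolites were analysed by LC-MS.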

Rattus norvegicus [18] = assay: Toxicity in Wistar Hannover rat kidney assessed as increase in plasma creatinine level at 435 to 900 umol/kg, po qd administered for 14 days measured on day 14; type: organism-based; conditions: in vivo, 336 h, in the assay text read “900 umol/kg” for “435 to 900 umol/kg”
Summary of the method: (§4)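 Female Wistar Hannover rats (10 per group), about 8 weeks old, were dosed by oral gavage (10 ml/kg) once daily for 14 days. The compound was given as a solution in 15% (w/v) hydroxypropyl-β-cyclodextrin in 0.2 M meglumine. At the end of dosing, plasma (lithium heparin) was taken from the orbital plexus under isoflurane/oxygen anaesthesia for plasma chemistry.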

Rattus norvegicus [19] = assay: Toxicity in Wistar Hannover rat kidney assessed as change in plasma chemistry parameter at 435 umol/kg, po qd administered for 14 days measured on day 14; type: organism-based; conditions: in vivo, 336 h; summary of the method: as §4
Rattus norvegicus [20] = assay: Toxicity in Wistar Hannover rat kidney assessed as crystals in urine at 435 to 900 umol/kg, po qd administered for 14 days measured on day 14; type: organism-based; conditions: in vivo, 336 h
[21] = Cmax in Sprague-Dawley rat at 10 umol/kg, po qd measured on day 1; type: ADME, organism-based; set-up: dose 10 umol/kg, route oral; conditions: in vivo
Summary of the method: (§5)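 Single-dose PK in male Sprague-Dawley rats (n = 3). Plasma was profiled over time for parent and for the amide-hydrolysis metabolite M1, and AUC0–24 and Cmax were derived. The dosing protocol follows earlier work.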

[22] = Cmax in Sprague-Dawley rat at 435 umol/kg, po qd measured on day 1; type: ADME, organism-based; set-up: dose 435 umol/kg, route oral; conditions: in vivo
Summary of the method: (§6)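 Toxicity study 3: 5 female animals per dose group for TK. The compound was given as a solution in 15% (w/v) hydroxypropyl-β-cyclodextrin in 0.2 M meglumine, by oral gavage (10 ml/kg) once daily for 14 days. Blood was microsampled at 2, 4, 6, 7 and 24 h on day 1 and on the last dosing day. Parent only was measured, not M1.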

[23] = Cmax in Sprague-Dawley rat at 900 umol/kg, po qd measured on day 1; type: ADME, organism-based; set-up: dose 900 umol/kg, route oral; conditions: in vivo; summary of the method: as §6
[24] = AUC (0 to 24 hrs) in Sprague-Dawley rat at 10 umol/kg, po qd measured on day 1; type: ADME, organism-based; set-up: dose 10 umol/kg, time < 24 hr, route oral; conditions: plasma; summary of the method: as §5
[25] = AUC (0 to 24 hrs) in Sprague-Dawley rat at 435 umol/kg, po qd measured on day 1; type: ADME, organism-based; set-up: dose 435 umol/kg, time < 24 hr, route oral; conditions: plasma; summary of the method: as §6
[26] = AUC (0 to 24 hrs) in Sprague-Dawley rat at 900 umol/kg, po qd measured on day 1; type: ADME, organism-based; set-up: time < 24 hr, dose 900 umol/kg, route oral; conditions: plasma; summary of the method: as §6
[27] = Cmax in Sprague-Dawley rat at 435 umol/kg, po qd administered for 14 days measured on day 14; type: ADME, organism-based; set-up: dose 435 umol/kg, route oral; conditions: in vivo; summary of the method: as §6
[28] = Cmax in Sprague-Dawley rat at 900 umol/kg, po qd administered for 14 days measured on day 14; type: ADME, organism-based; set-up: dose 900 umol/kg, route oral; conditions: in vivo; summary of the method: as §6
[29] = AUC (0 to 24 hrs) in Sprague-Dawley rat at 435 umol/kg, po qd administered for 14 days measured on day 14; type: ADME, organism-based; set-up: dose 435 umol/kg, time < 24 hr, route oral; conditions: plasma; summary of the method: as §6
[30] = AUC (0 to 24 hrs) in Sprague-Dawley rat at 900 umol/kg, po qd administered for 14 days measured on day 14; type: ADME, organism-based; set-up: dose 900 umol/kg, time < 24 hr, route oral; conditions: plasma; summary of the method: as §6
Rattus norvegicus [31] = assay: Toxicity in Wistar Hannover rat kidney assessed as increase in plasma urea level at 435 to 900 umol/kg, po qd administered for 14 days measured on day 14; type: organism-based; conditions: in vivo, 336 h; summary of the method: as §4

With NS(=O)(=O)c1ccccc1S(N)(=O)=O the Drug metabolism (Rattus norvegicus [1]) was “metabolite_detected”, the solubility at 5 h [2] was 83 µM (≈ 19.6 µg/mL) and the Cmax [3] was 70 µM. The AUC at 24 h [4] was 1300 µM·h, the Cmax [5] was 80 µM and the AUC at 24 h [6] was 1250 µM·h. For the same compound, the Activity (Rattus norvegicus [7]) was “Non-toxic”, the Activity (Rattus norvegicus [8]) was “Non-toxic” and the Activity (Rattus norvegicus [9]) was “Toxic”. For the same compound, the Activity (Rattus norvegicus [10]) was “Non-toxic”, the Cmax [11] was 57 µM and the Cmax [12] was 66 µM. The AUC(0-t) at 24 h [13] was 1080 µM·h and the AUC(0-t) at 24 h [14] was 1150 µM·h.

With O=[14C](O)c1ccc(C#Cc2ccccc2)cc1 the Drug metabolism (Hepatocyte [15]) was “metabolite_detected”, the Drug metabolism (Hepatocyte [16]) was “metabolite_detected” and the Drug metabolism (Rattus norvegicus [1]) was “metabolite_detected”.

With Cc1cc(C(=O)NS(=O)(=O)c2ccccc2S(N)(=O)=O)ccc1C#CC1CCC1 the Drug metabolism [17] was “metabolite_not_detected”, the Activity (Rattus norvegicus [18]) was “Toxic” and the Activity (Rattus norvegicus [19]) was “Non-toxic”. The Activity (Rattus norvegicus [20]) was “Toxic”, the Cmax [21] was 11 µM and the Cmax [22] was 375 µM. The Cmax [23] was 540 µM, the AUC(0-t) at 24 h [24] was 58 µM·h and the AUC(0-t) at 24 h [25] was 2220 µM·h. The AUC(0-t) at 24 h [26] was 5030 µM·h, the Cmax [27] was 415 µM and the Cmax [28] was 480 µM. For the same compound, the AUC at 24 h [29] was 2520 µM·h, the AUC at 24 h [30] was 5000 µM·h and the Activity (Rattus norvegicus [31]) was “Toxic”.
